# Measurements published in ChEMBL document CHEMBL1150672, “Chemical transformations on botryane skeleton. Effect on the cytotoxic activity” (J Nat Prod, 2003).
# Tests used:
# HT-1080 = assay: Cytotoxicity against human HT1080 cells after 24 hrs by MTT assay; type: functional; settings: HT-1080, 24 h, read-out: ID50 (the source's name)
# Procedure, shortened: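 HT-1080 cells (ATCC) were kept in DMEM with 10% FCS, 1% glutamine and 1% vitamins at 37 °C, 5% CO2. Cells were seeded at 4 or 8×10^3/well and attached overnight, then exposed for 24 h in duplicate to methanol-dissolved compounds diluted in medium, with a methanol blank. MTT (5 mg/mL stock) was given for 4 h, formazan solubilized in DMSO, and absorbance read at 550 nm.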
# MDA-MB-231 = assay: Cytotoxicity against human MDA-MB-231 cells after 24 hrs by MTT assay; type: functional; settings: MDA-MB-231, 24 h, read-out: ID50 (the source's name)
# Procedure, shortened: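 MDA-MB-231 cells (ATCC) were cultured in Leibovitz's L-15 with 10% FCS. Cells were seeded at 4 or 8×10^3/well and attached overnight at 37 °C. Compounds dissolved in methanol and diluted in medium were added for 24 h in duplicate, with a methanol blank. MTT (5 mg/mL stock) was added for 4 h, formazan taken up in DMSO, and A550 recorded.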
# [1] = Cytotoxicity against human IMR90 cells after 24 hrs by MTT assay; type: cell-based, IMR-90; settings: read-out: ID50
# Procedure, shortened: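 IMR-90 embryonic fibroblasts (ATCC) were grown in DMEM with 10% FCS and 1% glutamine at 37 °C, 5% CO2. Cells were plated at 4 or 8×10^3/well and attached overnight. They were treated 24 h, in duplicate, with compounds from methanol stocks diluted in medium, with a methanol blank. MTT (5 mg/mL stock) was added for 4 h, formazan dissolved in DMSO, and read at 550 nm.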
# [2] = Cytotoxicity against human U87MG cells after 24 hrs by MTT assay; type: functional, U-87MG ATCC; settings: U-87 MG, read-out: ID50 (the source's name)
# Procedure, shortened: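 U87-MG glioblastoma cells (ATCC) were grown in MEM with 10% FCS, 1% sodium pyruvate and 1% nonessential amino acids. Cells were seeded at 4 or 8×10^3/well and adhered overnight at 37 °C. They were exposed 24 h, in duplicate, to methanol-dissolved compounds diluted in medium, with a methanol blank. MTT (5 mg/mL stock) was added for 4 h, formazan dissolved in DMSO, and absorbance read at 550 nm.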
# [3] = Cytotoxicity against HUVEC after 24 hrs by MTT assay; type: cell-based; settings: human, read-out: ID50
# Procedure, shortened: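 Primary HUVEC from newborns, grown in DMEM/medium 199 with 20% FCS, 10 mM HEPES, heparin and ECGS at 37 °C, 5% CO2. Cells were seeded at 4 or 8×10^3/well and attached overnight. Compounds were added from methanol solutions diluted in medium, with a methanol blank, for 24 h in duplicate. MTT (5 mg/mL stock) was added for 4 h, formazan dissolved in DMSO, and A550 read.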
# [4] = Cytotoxicity against human Hs 578T cells after 24 hrs by MTT assay; type: functional; settings: read-out: ID50 (the source's name)
# Procedure, shortened: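 Hs578T cells (ATCC) were maintained in DMEM with 10% FCS, 1% glutamine and 10 μg/mL insulin. Cells were seeded at 4 or 8×10^3/well and allowed to adhere overnight at 37 °C. They were exposed 24 h, in duplicate, to compounds in methanol diluted with medium, with a methanol blank. MTT (5 mg/mL stock) was added for 4 h, formazan dissolved in DMSO, and A550 measured.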
Structure (SMILES),IC50 (HT-1080) [µg/mL],IC50 (MDA-MB-231) [µg/mL],CC50 at 24 h [1] [µg/mL],IC50 [2] [µg/mL],CC50 at 24 h [3] [µg/mL],IC50 [4] [µg/mL]
CC(=O)O[C@H]1C[C@@H](C)[C@H](C=O)[C@@]2(O)[C@@H]1C(C)(C)C[C@]2(C)C=O [BOTRYDIAL],1,1,10,1,1,1
COC(=O)[C@@]1(C)CC(C)(C)[C@H]2C1=C(C=O)[C@H](C)C[C@@H]2O [METHYL BOTRYENALOATE],> 10,> 10,> 10,> 10,> 10,> 10
CC(=O)O[C@H]1C[C@@H](C)[C@H](C=O)[C@]2(O)[C@@H]1C(C)(C)C[C@@]2(C)C=O,5,0.1,10,1,5,1
C=CC1=C(/C(=C\C)CO)[C@@](C)(CO)CC1(C)C [SECOBOTRYTRIENDIOL],> 10,> 10,> 10,> 10,> 10,> 10
CC(=O)O[C@H]1C[C@@H](C)[C@@H]2[C@@H](O)[C@H](O)[C@@]3(C)CC(C)(C)[C@H]1[C@]23O,> 10,> 10,> 10,> 10,> 10,> 10
CC(=O)O[C@H]1C[C@@H](C)[C@H](C(=O)O)[C@@]2(O)[C@@H]1C(C)(C)C[C@]2(C)C(=O)O [BOTRYDIOIC ACID],> 10,> 10,> 10,> 10,> 10,> 10
C[C@@H]1C[C@H](O)[C@H]2C(C)(C)C[C@]3(C)COC[C@@H]1[C@@]23O,> 10,> 10,> 10,> 10,> 10,> 10
Cc1ccc2c(c1CO)[C@@](C)(CO)C[C@@]2(C)CO,> 10,> 10,> 10,> 10,> 10,> 10
CC(=O)O[C@H]1C[C@@H](C)[C@H](C(=O)O)[C@@]2(O)[C@@H]1C(C)(C)C[C@]2(C)C=O,> 10,> 10,> 10,> 10,> 10,> 10
CC(=O)O[C@H]1C[C@@H](C)[C@@H]2C(=O)OC[C@@]3(C)CC(C)(C)[C@H]1[C@]23O,> 10,> 10,> 10,> 10,> 10,> 10
CC(=O)O[C@H]1C[C@@H](C)[C@@H]2COC(=O)[C@@]3(C)CC(C)(C)[C@H]1[C@]23O,> 10,> 10,> 10,> 10,> 10,> 10
COC(=O)[C@H]1[C@H](C)C[C@H](OC(C)=O)[C@H]2C(C)(C)C[C@](C)(C(=O)OC)[C@@]12O [DIMETHYL BOTRYDIOATE],> 10,> 10,> 10,> 10,> 10,> 10
COC(=O)[C@@]1(C)CC(C)(C)[C@@H]2[C@@H](OC(C)=O)C[C@@H](C)[C@H](C=O)[C@@]21O [METHYL ACETYLBOTRYALOATE],> 10,> 10,> 10,> 10,> 10,> 10
CC(=O)O[C@H]1C[C@@H](C)[C@H](C(=O)O)[C@@]2(O)[C@@H]1C(C)(C)C[C@]2(C)CO [BOTRYOLOIC ACID],> 10,> 10,> 10,> 10,> 10,> 10
CC(=O)O[C@H]1C[C@@H](C)[C@@H]2COC[C@@]3(C)CC(C)(C)[C@H]1[C@]23O,> 10,> 10,> 10,> 10,> 10,> 10
CC(=O)O[C@H]1C[C@@H](C)[C@H](CO)C2=C1C(C)(C)C[C@]2(C)CO,> 10,> 10,> 10,> 10,> 10,> 10
CC(=O)O[C@H]1C[C@@H](C)C(C=O)=C2[C@@H]1C(C)(C)C[C@]2(C)C=O [BOTRYENEDIAL],10,10,> 10,10,10,10
CC(=O)O[C@H]1C[C@@H](C)[C@@H]2[C@@H](O)OC[C@@]3(C)CC(C)(C)[C@H]1[C@]23O [DIHYDROBOTRYDIAL],> 10,> 10,> 10,> 10,> 10,> 10
CC(=O)O[C@H]1C[C@@H](C)[C@H](CO)[C@@]2(O)[C@@H]1C(C)(C)C[C@]2(C)CO [BOTRYDIOL],> 10,> 10,> 10,> 10,> 10,> 10
CC1(C)C[C@](C)(CO)c2c1ccc(CO)c2CO,> 10,> 10,> 10,> 10,> 10,> 10
CC(=O)O[C@H]1C[C@@H](C)[C@@H]2[C@H](O)OC[C@@]3(C)CC(C)(C)[C@H]1[C@]23O,> 10,> 10,> 10,> 10,> 10,> 10
CC(=O)O[C@H]1C[C@@H](C)C(C=O)=C2[C@@H]1C(C)(C)C[C@]2(C)CO [BOTRYENALOL],> 10,> 10,> 10,> 10,> 10,> 10
COC(=O)[C@@]1(C)CC(C)(C)[C@@H]2[C@@H](O)C[C@@H](C)[C@H](C=O)[C@@]21O [METHYL BOTRYALOATE],> 10,> 10,> 10,> 10,> 10,> 10
C[C@@H]1CC=C2C(=C1C=O)[C@@](C)(C=O)CC2(C)C,1,0.1,1,1,1,1
CC(=O)O[C@H]1C[C@@H](C)[C@@H](C=O)[C@@]2(O)[C@@H]1C(C)(C)C[C@]2(C)C=O,10,1,10,5,10,5
Cc1ccc2c(c1C=O)[C@@](C)(C=O)CC2(C)C,1,10,10,5,5,1
CC(=O)O[C@H]1C[C@@H](C)[C@@H]2COC(C)(C)OC[C@@]3(C)CC(C)(C)[C@H]1[C@]23O,> 10,> 10,> 10,> 10,> 10,> 10
